How the values were obtained:
Canis familiaris [1] = species: Canis familiaris; experiment: Maximal contractile response obtained with the agonist (expressed as a percentage of the maximal contraction to phenylephrine in the dog femoral artery); type: functional, Canis lupus familiaris
How it was run: (§1)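 Vessel segments from mongrel dogs (15–25 kg) anesthetized with pentobarbital (30 mg/kg iv), mounted for isometric tension in physiological saline. Equilibrated 90 min with bath changes every 30 min, rauwolscine (10^-7 M) present throughout. Primed with KCl (100 mM), then phenylephrine (1 µM). Agonist concentration–response curves run at half-log steps, giving EC50 (µM) and Emax as % of phenylephrine maximum; mean ±SD.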

[2] = Ratio of C20 obtained in the absence or presence of [C20 (1 mg of yohimbine.) / C20 (control)]; type: functional
How it was run: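 Pithed rat arterial pressure assay with tertatolol (100 mg/kg) pretreatment, then yohimbine (1 mg/kg) 10 min later. Cumulative iv agonist doses given at 20 s intervals after a further 10 min, C20 (+20 mmHg dose) obtained. Ratio expressed as C20(yohimbine)/C20(control); 3–6 determinations.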

Canis familiaris [3] = species: Canis familiaris; experiment: Effective concentration for the agonist in the isolated blood vessel using in vitro femoral artery; type: functional; settings: Canis lupus familiaris; how it was run: as §1
[4] = biological target: T1, Adrenergic receptor alpha (Rattus norvegicus) (UniProt P15823+P23944+P43140+P22086+P19328+P22909); experiment: Alpha adrenergic activity was evaluated as maximal pressure response caused by agonist, expressed in mmHg (the maximum obtained with phenylephrine is 150 mmHg).; type: functional
Canis familiaris [5] = species: Canis familiaris; experiment: Effective concentration for the agonist in the isolated blood vessel using in vitro saphenous vein; type: functional; settings: Canis lupus familiaris; how it was run: as §1
[6] = biological target: T1, Adrenergic receptor alpha (Rattus norvegicus); experiment: Alpha adrenergic activity was evaluated as concentration (iv) which increases the arterial pressure by 20 mmHg in the pithed rat; type: functional, organism-based; settings: Artery
[7] = Ratio of C20 obtained in the absence or presence of [C20 ( 0.1 mg of prazosin ) / C20 (control)]; type: functional
How it was run: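 Pithed rats pretreated with tertatolol (100 mg/kg), then 10 min later with prazosin (100 µg/kg). Cumulative iv agonist doses given another 10 min later at 20 s intervals. Arterial pressure recorded, C20 (dose giving +20 mmHg) determined. Ratio calculated as C20(prazosin)/C20(control); 3–6 determinations.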

Canis familiaris [8] = species: Canis familiaris; experiment: Maximal contractile response obtained with the agonist (expressed as a percentage of the maximal contraction to phenylephrine in the dog saphenous vein); type: functional, Canis lupus familiaris; how it was run: as §1
[9] = biological target: T2, Adrenergic receptor alpha-1 (Rattus norvegicus, UniProt P15823+P23944+P43140); experiment: Displacement of [3H]prazosin from rat cortex Alpha-1 adrenergic receptor
T2 sequence (P15823 whole entry): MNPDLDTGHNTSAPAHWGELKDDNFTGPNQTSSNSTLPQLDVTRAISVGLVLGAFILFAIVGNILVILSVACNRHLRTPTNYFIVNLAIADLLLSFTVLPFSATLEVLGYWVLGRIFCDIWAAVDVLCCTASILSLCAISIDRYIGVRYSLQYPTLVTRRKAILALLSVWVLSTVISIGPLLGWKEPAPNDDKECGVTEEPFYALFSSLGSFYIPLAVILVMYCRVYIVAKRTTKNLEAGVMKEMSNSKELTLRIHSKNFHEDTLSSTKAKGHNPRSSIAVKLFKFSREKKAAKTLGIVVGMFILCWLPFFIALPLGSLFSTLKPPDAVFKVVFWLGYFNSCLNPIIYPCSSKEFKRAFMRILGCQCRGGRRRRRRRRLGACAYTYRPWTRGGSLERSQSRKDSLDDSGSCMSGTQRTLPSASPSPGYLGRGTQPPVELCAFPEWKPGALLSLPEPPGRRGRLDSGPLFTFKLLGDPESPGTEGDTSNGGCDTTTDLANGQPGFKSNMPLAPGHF
T2 sequence (P23944 whole entry): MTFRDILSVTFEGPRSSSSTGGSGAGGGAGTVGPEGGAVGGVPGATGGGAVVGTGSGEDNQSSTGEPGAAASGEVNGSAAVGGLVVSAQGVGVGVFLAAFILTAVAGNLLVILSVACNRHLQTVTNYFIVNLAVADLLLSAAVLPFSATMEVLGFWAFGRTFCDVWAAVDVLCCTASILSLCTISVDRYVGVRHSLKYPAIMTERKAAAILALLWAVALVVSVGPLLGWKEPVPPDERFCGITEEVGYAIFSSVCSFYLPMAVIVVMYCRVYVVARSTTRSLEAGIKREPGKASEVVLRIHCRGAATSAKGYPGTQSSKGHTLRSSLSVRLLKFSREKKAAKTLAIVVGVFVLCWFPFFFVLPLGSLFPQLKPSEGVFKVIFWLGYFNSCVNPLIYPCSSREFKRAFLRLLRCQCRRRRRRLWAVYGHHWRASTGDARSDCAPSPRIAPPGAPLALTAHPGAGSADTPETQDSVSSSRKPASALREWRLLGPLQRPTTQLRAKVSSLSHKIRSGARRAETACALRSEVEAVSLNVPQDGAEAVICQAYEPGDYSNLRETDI
T2 sequence (P43140 whole entry): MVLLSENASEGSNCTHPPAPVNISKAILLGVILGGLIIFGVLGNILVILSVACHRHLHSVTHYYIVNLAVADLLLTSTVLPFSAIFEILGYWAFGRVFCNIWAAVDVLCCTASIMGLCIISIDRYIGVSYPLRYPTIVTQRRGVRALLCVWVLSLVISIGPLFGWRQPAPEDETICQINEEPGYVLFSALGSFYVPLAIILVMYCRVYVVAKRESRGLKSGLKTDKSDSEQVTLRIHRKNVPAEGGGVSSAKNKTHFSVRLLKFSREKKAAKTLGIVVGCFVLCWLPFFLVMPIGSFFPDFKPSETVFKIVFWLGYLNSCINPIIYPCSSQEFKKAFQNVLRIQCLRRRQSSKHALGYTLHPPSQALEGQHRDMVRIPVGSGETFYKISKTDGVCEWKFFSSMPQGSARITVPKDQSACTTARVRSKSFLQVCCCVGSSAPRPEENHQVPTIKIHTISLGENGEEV
How it was run: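 Rat cortex membranes labelled with [3H]prazosin (0.3 nM), nonspecific binding with prazosin (10 µM). Nine drug concentrations spanning 3 log units, IC50 by log-probit analysis. Ki by Cheng–Prusoff using Kd from Scatchard saturation. At least three independent experiments in duplicate.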

Structure (SMILES)	EC50 (Canis familiaris [3]) [µM]	Max [4] [mmHg]	EC50 (Canis familiaris [5]) [µM]	C20 [6] [µg/kg]	Ki [9] [µM]	Emax (Canis familiaris [1])	Ratio [2]	Ratio [7]	Emax (Canis familiaris [8])
COc1ccc(SC)c2c1C[C@@H]1[C@@H](C2)OCCN1C	38	123	0.023	23	–	28	2.4	5.1	38
NC1=NC2(CCc3ccccc3C2)CO1 (stereo not drawn)	26	95	2.3	5.2	–	18	19.6	3.5	76
COc1ccc(OC)c2c1CCC1(CN=CN1)C2 (stereo not drawn)	0.12	128	0.3	0.05	2	77	2	21	106
C1=NC2(CCc3ccccc3C2)CO1 (stereo not drawn)	–	38	–	> 10000	–	0	–	–	0
Fc1cc(F)c2c(c1)CC1(CC2)CN=CN1 (stereo not drawn)	–	84	6.3	31	–	0	5.7	2.4	35
NC1=NC2(CCc3ccccc3C2)CN1 (stereo not drawn)	50	53	52	57	–	2	26	2.5	36
CC1=NC2(CCc3ccccc3C2)CN1 (stereo not drawn)	–	113	400	166	–	0	5.3	1.8	23
Clc1cc(Cl)c2c(c1)CCC1(CN=CN1)C2 (stereo not drawn)	8	137	6	4.2	–	75	–	–	100
CCOc1ccc(OC)c2c1CCC1(CN=CN1)C2 (stereo not drawn)	0.08	147	0.8	0.06	–	85	4.8	21.5	98
CCOc1ccc(OCC)c2c1CCC1(CN=CN1)C2 (stereo not drawn)	0.85	157	2.7	0.6	–	55	7.7	24	68
CN1C=NC2(CCc3ccccc3C2)C1 (stereo not drawn)	–	77	25	150	–	0	2.5	2.1	31
COc1ccc(Cl)c2c1CCC1(CN=CN1)C2 (stereo not drawn)	0.27	–	0.027	–	–	102	–	–	106

The next lines start with results.

EC50 (Canis familiaris [3]) [µM]	Max [4] [mmHg]	EC50 (Canis familiaris [5]) [µM]	C20 [6] [µg/kg]	Ki [9] [µM]	Structure (SMILES)	Emax (Canis familiaris [1])	Ratio [2]	Ratio [7]	Emax (Canis familiaris [8])
3	140	2.4	0.5	–	Cc1ccc(C)c2c1CCC1(CN=CN1)C2 (stereo not drawn)	67	4.8	2.1	84
–	129	–	98	–	COc1cc2c(cc1OC)CC1(CC2)CN=CN1 (stereo not drawn)	–	–	1.8	–
–	45	40	465	–	CC(C)(C)c1ccc2c(c1)CC1(CC2)CN=CN1 (stereo not drawn)	0	1.6	1.7	35
0.29	136	0.18	0.003	0.6	COc1ccc(SC)c2c1CC1(CC2)CN=CN1 (stereo not drawn)	96	45	75	98
–	101	44	33	–	Clc1cc2c(cc1Cl)CC1(CC2)CN=CN1 (stereo not drawn)	0	3.1	7	36
–	62	3.9	74	–	CC(C)Oc1ccc2c(c1)CCC1(CN=CN1)C2 (stereo not drawn)	0	66	11	15
–	55	–	320	–	FC(F)(F)c1ccc2c(c1)CC1(CC2)CN=CN1 (stereo not drawn)	–	2.7	10	7
–	61	75	209	–	CCc1ccc2c(c1)CC1(CC2)CN=CN1 (stereo not drawn)	0	2.6	2.5	50
50	107	52	142	–	COc1ccc2c(c1OC)CCC1(CN=CN1)C2 (stereo not drawn)	21	2.4	2.9	67
1.4	134	19	1.2	–	COc1cc2c(cc1O)CCC1(CN=CN1)C2 (stereo not drawn)	69	2.8	9.2	97
1.6	133	0.24	0.3	–	Clc1cccc2c1CC1(CC2)CN=CN1 (stereo not drawn)	83	4.7	1.9	95
–	125	–	7	–	Clc1cccc2c1CCC1(CN=CN1)C2 (stereo not drawn)	–	2.8	1.3	–
0.7	109	7.3	7.9	–	COc1cc2c(c(OC)c1)CCC1(CN=CN1)C2 (stereo not drawn)	25	2.6	2.9	44
0.8	136	3.9	10	0.6	COc1cc(C)cc2c1CCC1(CN=CN1)C2 (stereo not drawn)	60	1	1.6	81
39	119	10	4.3	–	Oc1cccc2c1CC1(CC2)CN=CN1 (stereo not drawn)	22	12	0.9	66
14	114	2.1	5.4	–	Cc1ccc2c(c1)CCC1(CN=CN1)C2 (stereo not drawn)	12	6.1	1.3	44
